Activity calls are given as the source filed them. The rule behind the calls is not given here.
Columns and labels:
[1] = Antioxidant activity assessed as trolox equivalent of APPH-induced radical scavenging activity at 0.625 to 2.5 uM by ORAC fluorescence assay; assay type: functional
How it was run: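 AAPH (40 mM) peroxyl-radical decay of fluorescein (140 nM working solution) in 75 mM potassium phosphate pH 7.4; compounds from DMSO stocks tested at final 2.5, 1.25 and 0.625 µM. Each mixture in four replicates, at least four independent runs. Curves normalized to blank, net AUC computed, values expressed as Trolox equivalents from a Trolox standard curve.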

SH-SY5Y [2] = assay: Cytotoxicity against human SH-SY5Y cells assessed as cell viability at 2.5 uM; assay type: cell-based
How it was run: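 SH-SY5Y cells seeded at 3 × 10^4 per well, 24 h later exposed to 2.5 µM compound (final 0.05% DMSO) or vehicle for 24 h, then assessed for markers of cell death.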

[3] = Inhibition of self-mediated amyloid beta (1 to 42) aggregation after 48 hrs by thioflavin T fluorescence assay
How it was run: (§1)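 Aβ1–42 (final 20 µM) incubated in 10 mM phosphate pH 7.4 at 37 °C for 48 h with or without compound (2, 5, 10, 20, 50 µM). Samples diluted into 50 mM glycine–NaOH pH 8.5 with 5 µM ThT, read at ex 450/em 485 nm. Inhibition % = (1 − IFi/IFc) × 100; mean ± SD from at least two independent measurements.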

[4] = Inhibition of self-mediated amyloid beta (1 to 42) aggregation at 50 uM after 48 hrs by thioflavin T fluorescence assay relative to control; how it was run: as §1
SH-SY5Y [5] = assay: Antioxidant activity in human SH-SY5Y cells assessed as decrease of tert-butyl hydroperoxide-induced ROS production at 2.5 uM after 24 hrs using DCFH-DA by fluorescence assay; assay type: functional, cell-based
How it was run: (§2)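 SH-SY5Y grown in DMEM with 10% supplement at 37 °C, 5% CO2, seeded 3 × 10^4 cells/well. After 24 h, compounds were added (2.5 µM; reference antioxidants at 20 µM). Cells were loaded with 5 µM DCFH-DA in PBS for 30 min at 37 °C, washed, then exposed to 0.1 mM t-BuOOH for 30 min. Fluorescence read at ex 485/em 535 nm, expressed as % of untreated control.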

SH-SY5Y [6] = assay: Antioxidant activity in human SH-SY5Y cells assessed as decrease of tert-butyl hydroperoxide-induced ROS production at 20 uM after 24 hrs using DCFH-DA by fluorescence assay; assay type: functional, cell-based; how it was run: as §2
[7] = Inhibition of iron-induced amyloid beta (1 to 42) aggregation in HEPES buffer at pH 6.6 after 45 mins by thioflavin T fluorescence assay
How it was run: (§3)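 Aβ1–42 (20 µM) co-incubated with 40 µM Cu2+ or Fe2+ (HEPES pH 6.6) or Zn2+ (HEPES pH 7.4), with 150 µM NaCl, with or without 40 µM compound or clioquinol, at 37 °C for 45 min. Samples diluted into 50 mM glycine–NaOH pH 8.5 with 5 µM ThT; fluorescence read at ex 450/em 485 nm.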

[8] = Inhibition of copper-induced amyloid beta (1 to 42) aggregation in HEPES buffer at pH 6.6 after 45 mins by thioflavin T fluorescence assay; how it was run: as §3
[9] = Inhibition of amyloid beta (1 to 42) fibril formation assessed as few short fibrils and many breakage points in fibrils at 20 to 40 uM after 32 hrs by transmission electron microscopic analysis
How it was run: (§4)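 Aβ1–42 (40 µM) aggregated with or without 20 µM compound and sampled at 0, 12 and 32 h. Samples applied to grids, washed with water, negatively stained for 1 min with 2% uranyl acetate, blotted and examined by transmission EM.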

[10] = Metal chelating activity of the compound assessed as formation of copper complex at 20 uM by UV-vis spectrometry; assay type: functional
How it was run: (§5)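 UV spectra recorded for 20 µM compound alone or with 20 µM ZnSO4, CuSO4 or FeSO4.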

[11] = Metal chelating activity of the compound assessed as formation of iron complex at 20 uM by UV-vis spectrometry; assay type: functional; how it was run: as §5
[12] = Metal chelating activity of the compound assessed as formation of zinc complex at 20 uM by UV-vis spectrometry; assay type: functional; how it was run: as §5
[13] = Inhibition of zinc-induced amyloid beta (1 to 42) aggregation in HEPES buffer at pH 7.4 after 45 mins by thioflavin T fluorescence assay; how it was run: as §3
[14] = Inhibition of amyloid beta (1 to 42) aggregation assessed as stabilization of […] structure at 10 uM after 32 hrs by CD spectroscopy assay
How it was run: (§6)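 Aβ1–42 (20 µM) incubated at 37 °C with or without 10 µM compound in 10 mM sodium phosphate pH 7.4. At 0, 6, 12 and 32 h, far-UV CD spectra recorded at 25 °C from 190 to 260 nm in a 1 mm quartz cell (bandwidth 0.5 nm, scan 10 nm/min).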

[15] = Inhibition of amyloid beta (1 to 42) aggregation assessed as decrease of beta-sheet structure formation at 10 uM after 32 hrs by CD spectroscopy assay; how it was run: as §6
[16] = Metal chelating activity of the compound assessed as formation of copper complex at 20 uM by molar ratio method; assay type: functional
How it was run: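 Molar ratio method: compound solutions titrated with increasing CuSO4 or FeSO4; spectra obtained by subtracting CuSO4 and compound at matching concentrations, monitoring the band at 493 nm.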

[17] = Inhibition of amyloid beta (1 to 42) fibril formation assessed as less thin and short fibrils at 20 to 40 uM after 12 hrs by transmission electron microscopic analysis; how it was run: as §4

Compound | Ratio [1] | Activity (SH-SY5Y [2]) | IC50 [3] [µM] | inhibition [4] [%] | other results
CN1CCN(c2ccc(/C=C3\CN(C)C/C(=C\c4ccc(N5CCN(C)CC5)cc4)C3=O)cc2)CC1 | 4.7 | Non-toxic | 17.6 | 65.1 | –
CN1CCN(c2ccc(/C=C3\CC/C(=C\c4ccc(N5CCN(C)CC5)cc4)C3=O)cc2)CC1 | 1.7 | Non-toxic | 12.6 | 67.2 | Activity (SH-SY5Y [5]): Active
CC(=O)N[C@@H](CS)C(=O)O | – | – | – | – | Activity (SH-SY5Y [6]): inactive
Oc1c(I)cc(Cl)c2cccnc12 | – | – | – | – | inhibition [7]: Active; inhibition [8]: Active
CN1CCN(c2ccc(/C=C/C(=O)c3ccc(C(=O)/C=C/c4ccc(N5CCN(C)CC5)cc4)cc3)cc2)CC1 | 1.1 | Non-toxic | > 50 | 35.8 | –
O=C1/C(=C/c2ccc(N3CCCCC3)cc2)CNC/C1=C\c1ccc(N2CCCCC2)cc1 | 2.4 | Non-toxic | 17.2 | 64.5 | –
CN1CCN(c2ccc(/C=C/c3cccc(/C=C/c4ccc(N5CCN(C)CC5)cc4)c3)cc2)CC1 | 1.2 | Non-toxic | > 50 | 42.1 | –
CN1CCN(c2ccc(/C=C/C(=O)/C=C/c3ccc(N4CCN(C)CC4)cc3)cc2)CC1 | 3.2 | Non-toxic | 21.5 | 68.6 | Activity (SH-SY5Y [5]): Active
CN1CCN(c2ccc(/C=C3\CCC/C(=C\c4ccc(N5CCN(C)CC5)cc4)C3=O)cc2)CC1 | 2.6 | Non-toxic | 6 | 73.1 | Activity (SH-SY5Y [5]): Active
CN1CCN(c2ccc(/C=C/C(=O)c3cccc(C(=O)/C=C/c4ccc(N5CCN(C)CC5)cc4)c3)cc2)CC1 | 1.3 | Non-toxic | 37.8 | 52.8 | –
Cc1c(C)c2c(c(C)c1O)CCC(C)(C(=O)O)O2 (configuration not stated) | – | – | – | – | Activity (SH-SY5Y [6]): Active
COc1cc(/C=C/C(=O)CC(=O)/C=C/c2ccc(O)c(OC)c2)ccc1O [CURCUMIN] | 2.5 | – | 12.1 | 71.3 | Activity (SH-SY5Y [6]): Active
CN1CCN(c2ccc(/C=C/c3cccc(/C=C/c4ccc(N5CCN(C)CC5)cc4)n3)cc2)CC1 | 1.1 | Non-toxic | > 50 | 24 | –
CN1CCN(c2ccc(/C=C3\CNC/C(=C\c4ccc(N5CCN(C)CC5)cc4)C3=O)cc2)CC1 | 5.8 | Non-toxic | 2.5 | 90.2 | inhibition [9]: Active; Activity [10]: Active; Activity [11]: Active; Activity [12]: inactive; Activity (SH-SY5Y [5]): Active; inhibition [13]: Active; inhibition [14]: Active; inhibition [15]: Active; Activity [16]: Active; inhibition [7]: Active; inhibition [8]: Active; inhibition [17]: Active
CN1CCN(c2ccc(/C=C/C(=O)CC(=O)/C=C/c3ccc(N4CCN(C)CC4)cc3)cc2)CC1 | 1.9 | Non-toxic | 9.2 | 77.8 | –
